Read-outs that look alike come from different tables or passages of the source.

Data on eight compounds can be found in PMC7807167 (Methods (San Diego, Calif.), 2021).

The test system of data set [1] is SARS-CoV-2/MT020880. Type of data set: cell-based. To be noted: for IC50_Viral Entry blocking assay: ‘Very wide’ = some activity at high concentrations too staggering to plot.
Data set [2] concerns SARS-CoV-2/MT020880. The data set is classed as cell-based. Particulars: for IC-50_Viral Spread assay: ‘Very wide’ = some activity at high concentrations too staggering to plot.
The next data set has as its system SARS-CoV-2. Type of data set: cell-based. To be noted: for inhibitory activity against SARS-CoV-2: concentration range tested; for anti-SARS-CoV-2 activity at 25 µM: Fig 6, Fig 7.
For a further data set, the system named is ATCC Vero E6 cells. To be noted: for Cytotoxicity: Vero E6, tested range up to 50 μM.
For data set [3], the target named is T1, 3CLpro (Severe acute respiratory syndrome coronavirus 2, UniProt P0DTD1). The experiment in a line: Preliminary compound screening for 3CLpro inhibitors. Type of data set: biochemical, SARS-CoV-2. To be noted: four concentrations, 1–50 µM, 3CLpro 0.4 µM, TVLQ-AMC 40 µM. An outline of the steps: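 Duplicate wells, 25 °C. Test compound (1–50 µM) or DMSO (0 µM) preincubated about 5 min with 3CLpro (0.4 µM) in Tris-HCl pH 7.3, 1 mM EDTA. Started with TVLQ-AMC (40 µM), shaken 5 s, emission 440 nm (excitation 364 nm) read 1 min–3 h. Controls: 6–8 DMSO wells, 2 no-enzyme wells. Two replicate screens; emission normalized to 0 µM at 3 h.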

Data set [4] concerns the target T1, 3CLpro. The experiment in a line: 3CLpro enzyme inhibition assay. Type of data set: biochemical, SARS-CoV-2. An outline of the steps: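 Inhibitor (0–1000 µM) preincubated about 5 min with 3CLpro (0.4 µM) in Tris-HCl pH 7.3, 1 mM EDTA, triplicate, 25 °C. Started with TVLQ-AMC (40 µM) at fixed concentration, shaken 5 s. Fluorescence (excitation 364 nm) read continuously over time.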

For `OC[C@H]1O[C@@H](O[C@@H]2[C@@H](CO)OC(O)(CO)[C@H]2O)[C@H](O)[C@@H](O)[C@H]1O` (mixture of isomers) [Lactulose], the “IC50_Viral Entry blocking assay” value in the data set on SARS-CoV-2/MT020880 [1] was “nil”. Besides, the “IC-50_Viral Spread assay” value in the data set with SARS-CoV-2/MT020880 [2] is listed as “nil”. In addition, the “inhibitory activity against SARS-CoV-2” value in the data set with SARS-CoV-2 was “no observed inhibitory activity”. Further, the Cytotoxicity entry in the data set with ATCC Vero E6 cells was “Nontoxic within tested conc. range”.

Regarding `NCC[C@H](O)C(=O)N[C@@H]1C[C@H](N)[C@@H](O[C@H]2O[C@H](CN)[C@@H](O)[C@H](O)[C@H]2O)[C@H](O)[C@H]1O[C@H]1O[C@H](CO)[C@@H](O)[C@H](N)[C@H]1O` [Amikacin hydrate], the “IC50_Viral Entry blocking assay” value in the data set with SARS-CoV-2/MT020880 [1] is on record as “(Very wide)”. Further, the “IC-50_Viral Spread assay” value in the data set with SARS-CoV-2/MT020880 [2] is “(Very wide)”. Besides, in the data set on ATCC Vero E6 cells, the Cytotoxicity result was “Nontoxic within tested conc. range”.

Take Ivermectin: the “Percent inhibition at 50 µM” value in the data set on SARS-CoV-2/MT020880 [1] (viral entry assay, 50 µM) worked out at 99%; in the data set with SARS-CoV-2/MT020880 [2], 46%. Also, the “concentration with high cytotoxicity” value in the data set on ATCC Vero E6 cells (ATCC E6 Vero cells, number of nuclei counted) is above 16.67 µM. Moreover, the Cytotoxicity result in the data set on ATCC Vero E6 cells is reported as “Toxic above 50 µM”.

As to `COCC(=O)Nc1c(I)c(C(=O)NCC(O)CO)c(I)c(C(=O)N(C)CC(O)CO)c1I` (stereo not shown) [Iopromide], the “IC50_Viral Entry blocking assay” value in the data set with SARS-CoV-2/MT020880 [1] is listed as “nil”. Moreover, the “IC-50_Viral Spread assay” value with SARS-CoV-2/MT020880 [2] is reported as “nil”. Further, the “inhibitory activity against SARS-CoV-2” value in the data set with SARS-CoV-2 was “no observed inhibitory activity”. In the data set with ATCC Vero E6 cells, the Cytotoxicity result is reported as “Nontoxic within tested conc. range”.

Regarding `[H]/N=C(/N)SCCCn1cc(C2=C(c3cn(C)c4ccccc34)C(=O)NC2=O)c2ccccc21` [Bisindolylmaleimide IX], the “activity in 3CLpro screening (rate of substrate cleavage)” value at 3CLpro [3] is “significant activity”. The compound further gave an IC50 against 3CLpro [4] of 114 ± 5.2 µM. Moreover, in the data set on ATCC Vero E6 cells, the Cytotoxicity result was “Nontoxic within tested conc. range”.

`O=C(CCCN1CCC(O)(c2ccc(Cl)cc2)CC1)c1ccc(F)cc1` [Haloperidol]: the “anti-SARS-CoV-2 activity at 25 µM” value with SARS-CoV-2 came out at 9.8%. For the same compound, the “activity in 3CLpro screening (rate of substrate cleavage)” value on 3CLpro [3] is listed as “very mild activity”. The Cytotoxicity entry with ATCC Vero E6 cells was “Non-toxic within tested conc. range”.

For `NC[C@@H]1O[C@H](O[C@H]2[C@@H](O)[C@H](O[C@@H]3[C@@H](O)[C@H](N)C[C@H](N)[C@H]3O[C@H]3O[C@H](CO)[C@@H](O)[C@H](O)[C@H]3N)O[C@@H]2CO)[C@H](N)[C@@H](O)[C@@H]1O` [Paromomycin], in the data set on SARS-CoV-2/MT020880 [2], the “IC-50_Viral Spread assay” value is “(Very wide)”. In addition, in the data set on SARS-CoV-2, the “anti-SARS-CoV-2 activity at 25 µM” value was found to be 2.3%. In addition, the Cytotoxicity result with ATCC Vero E6 cells is recorded as “Nontoxic within tested conc. range”.

On to `C[C@@H]1O[C@@H](OC[C@H]2O[C@@H](Oc3c(-c4ccc(OCCO)c(OCCO)c4)oc4cc(OCCO)cc(O)c4c3=O)[C@H](O)[C@@H](O)[C@@H]2O)[C@H](O)[C@H](O)[C@H]1O` [Troxerutin], for which the “IC50_Viral Entry blocking assay” value with SARS-CoV-2/MT020880 [1] is listed as “(Very wide)”. The “IC-50_Viral Spread assay” value in the data set on SARS-CoV-2/MT020880 [2] is reported as “(Very wide)”. In addition, the “anti-SARS-CoV-2 activity at 25 µM” value with SARS-CoV-2 was found to be 2.8%. The Cytotoxicity entry in the data set on ATCC Vero E6 cells is given as “Nontoxic within tested conc. range”.

Usually IC50 stands for the concentration that gives 50% inhibition. Lower therefore signals higher potency.
